From ChEMBL document CHEMBL4477161, “Facile Synthesis of Natural Alkoxynaphthalene Analogues from Plant Alkoxybenzenes” (J Nat Prod, 2016)
Activity calls are given as the source filed them.

Columns and labels:
Type in all cases: functional, organism-based
[1] = system: Paracentrotus lividus; test: In vivo antiproliferative activity in sea urchin embryos assessed as cleavage alteration at 4 uM measured after 2.5 to 5.5 hrs post fertilization
Procedure, shortened: (§1)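 Fertilized sea urchin eggs, cultured at room temperature in filtered seawater with paddle agitation (60 rpm), were exposed as a monolayer (up to 2000 embryos/mL) 8−20 min after fertilization to 2-fold serial dilutions. Compounds came from 10 mM DMSO stocks diluted 10-fold in 96% EtOH, with final DMSO ≤0.05% and EtOH ≤1%. Cleavage alteration was scored microscopically at 2.5−5.5 h post-fertilization. The threshold concentration is the lowest dose giving 100% alteration.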

[2] = system: Paracentrotus lividus; test: In vivo antiproliferative activity in sea urchin embryos assessed as cleavage alteration at 2 uM measured after 2.5 to 5.5 hrs post fertilization; procedure, shortened: as §1
[3] = system: Paracentrotus lividus; test: In vivo antiproliferative activity in sea urchin embryos assessed as cleavage alteration up to 4 uM measured after 2.5 to 5.5 hrs post fertilization; procedure, shortened: as §1
[4] = system: Paracentrotus lividus; test: In vivo antiproliferative activity in sea urchin embryos assessed as cleavage alteration at 1 uM measured after 2.5 to 5.5 hrs post fertilization; procedure, shortened: as §1

COc1cc(-c2cccc3cc4c(cc23)OCO4)cc(OC)c1OC
Activity [1]: Active
Activity [2]: Active

COc1ccc(-c2cccc3cc4c(c(OC)c23)OCO4)cc1
Activity [1]: Active

COc1ccc(C2CC(O)Cc3c(OC)c4c(c(OC)c32)OCO4)cc1 (stereo not given)
Activity [3]: inactive

COc1ccc(C(=O)CC(O)Cc2ccc3c(c2)OCO3)cc1 (stereo not given)
Activity [3]: inactive

COc1ccc(C(N)CC(O)Cc2cc(OC)c3c(c2OC)OCO3)cc1 (stereo not given)
Activity [3]: inactive

COc1ccc(-c2cccc3cc(OC)c4c(c23)OCO4)cc1
Activity [3]: inactive

COc1ccc(-c2cccc3c(OC)c(OC)c(OC)c(OC)c23)cc1
Activity [3]: inactive

COc1ccc(-c2cccc3c(OC)c4c(c(OC)c23)OCO4)cc1
Activity [3]: inactive

COc1ccc(-c2cccc3c(OC)c(OC)c4c(c23)OCO4)cc1
Activity [4]: Active
Activity [1]: Active
Activity [2]: Active

COc1ccc(C(O)CC(O)Cc2cc(OC)c3c(c2OC)OCO3)cc1 (stereo not given)
Activity [2]: Active

COc1ccc(C(=O)CC(O)Cc2cc(OC)c3c(c2)OCO3)cc1 (stereo not given)
Activity [3]: inactive

COc1ccc(-c2cccc3cc4c(cc23)OCO4)cc1
Activity [3]: inactive
